Measured values pooled from the literature.
Target: Interleukin-1 receptor-associated kinase 1 (IRAK1, Homo sapiens, UniProt P51617)

Compound	observed	method	concentration	remaining binding
O=C(Nc1c[nH]nc1C(=O)NC1CCNCC1)c1cc(F)cc(F)c1	binding	competition with immobilised ligand	1 µM	95%
N#CC1(c2ccccn2)CCN(Cc2cc(C(=O)N3CCCC3)c(=O)n3ccccc23)CC1	cell-free assay	competition with immobilised ligand	1 µM	100%
CN(C)c1nccc(-c2cnn3ncccc23)n1	binding	–	1 µM	71%
Cc1cnc(Nc2ccc(C(=O)N3CCC(N4CCCC4)CC3)cc2)nc1-c1cc2ccccc2s1	binding	competition with immobilised ligand	1 µM	0%
Cc1nccc(COC(=O)N2C[C@@H]3[C@@H](CNC(=O)c4ccc5[nH]nnc5c4)[C@@H]3C2)n1	cell-free assay	competition with immobilised ligand	1 µM	81%
O=C(c1ccc(Nc2ncc(Cl)c(-c3ccc(Cl)s3)n2)cc1)N1CCC(N2CCCC2)CC1	binding	competition with immobilised ligand	1 µM	0.05%
Cc1cnn2ncc(-c3ccnc(N(C)C)n3)c2c1	binding	–	1 µM	100%
CNC(=O)[C@@H]1CC[C@@H](n2c(-c3ccc4cnccc4c3)nc3ccc(C(=O)NCc4cccc(C(N)=O)c4)cc32)C1	binding	competition with immobilised ligand	1 µM	100%
Nc1ncc2c(n1)-c1c([nH]c3ccc(C#CC4CC4)cc13)CCCC2	binding	competition with immobilised ligand	1 µM	96%
COc1ncc2cc3ccccc3nc2c1C#N	cell-free assay	competition with immobilised ligand	5 µM	92%
O=C(NCCCN1CCOCC1)c1ccc(Nc2nccc(-c3cc4ccccc4s3)n2)cc1	binding	competition with immobilised ligand	1 µM	3.3%
COc1cnc(Nc2cccc(S(N)(=O)=O)c2)nc1N1CCN(c2ccccc2)CC1	binding	competition with immobilised ligand	1 µM	68%
CCCOc1ccc([C@H]2[C@H](C(=O)O)[C@@H](c3ccc4c(c3)OCO4)CN2CC(=O)Nc2c(CC)cccc2CC)cc1	cell-free assay	competition with immobilised ligand	1 µM	67%
c1cnn2ncc(-c3ccnc(N4CCC45COC5)n3)c2c1	binding	–	1 µM	76%
Cc1c(NC(=O)c2cc(C(N)=O)nc3cc(F)ccc23)c(C(F)(F)F)nn1Cc1ccc(C#N)cc1	cell-free assay	competition with immobilised ligand	1 µM	70%
C[C@H]1CCN(c2nccc(-c3cnn4ncccc34)n2)C1	binding	–	1 µM	100%
c1cncc(-c2cccc(Nc3nccc(NC4CCCCC4)n3)c2)c1	binding	competition with immobilised ligand	10 µM	9.9%
CN(c1ccnc(CNc2nc(Nc3ccc4c(c3)CC(=O)N4)ncc2C(F)(F)F)n1)S(C)(=O)=O	cell-free assay	competition with immobilised ligand	1 µM	13%
CC1CCCN1c1nccc(-c2cnn3ncccc23)n1 (stereo not drawn)	binding	–	1 µM	85%
C[C@@]1(Cc2ccc(C#N)cc2)C(=O)N(c2cc(Cl)cc(Cl)c2)c2ncc(C(=O)NC3(c4nc(C5CCC5)no4)CC3)n21	cell-free assay	competition with immobilised ligand	1 µM	100%
N[C@H]1CCN(c2nccc(-c3cnn4ncccc34)n2)C1	binding	–	1 µM	90%
